ChEMBL document CHEMBL1145811, “Synthesis and antibacterial activity of a novel series of acylides: 3-O-(3-pyridyl)acetylerythromycin A derivatives” (J Med Chem, 2003)
Converted amounts (≈) assume the structure as drawn.

Legend:
Assay type in all cases: functional
Streptococcus pneumoniae [1] = experiment: In vitro minimum inhibitory concentration for antibacterial activity against Streptococcus pneumoniae 210 (efflux-resistant strain encoded by the mef(A) gene)
How it was run: (§1)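 Agar dilution MIC determined by the Japan Society of Chemotherapy standard method for aerobic bacteria.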

Haemophilus influenzae [2] = experiment: In vitro minimum inhibitory concentration for antibacterial activity against Haemophilus influenzae ATCC 43095 (ampicillin-susceptible strain that does not produce beta-lactamase); how it was run: as §1
Streptococcus pneumoniae [3] = experiment: In vitro minimum inhibitory concentration for antibacterial activity against Streptococcus pneumoniae 211 (MLSb-resistant strain encoded by the erm(B) gene); how it was run: as §1
Mus musculus [4] = experiment: Effective dose in vivo, in mouse inoculated intraperitoneally with 1.47*10e3 CFU of erythromycin susceptible strain Streptococcus pneumoniae IID553; conditions: ip
How it was run: (§2)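 Mouse protection test: mice were infected intraperitoneally with erythromycin-susceptible S. aureus Smith or S. pneumoniae IID553. Compounds were given orally 1 h after inoculation.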

Streptococcus pneumoniae [5] = experiment: In vitro minimum inhibitory concentration for antibacterial activity against erythromycin susceptible strain Streptococcus pneumoniae IID553
Staphylococcus aureus [6] = experiment: In vitro minimum inhibitory concentration for antibacterial activity against erythromycin-susceptible strain Staphylococcus aureus […]
How it was run: (§3)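 MIC by agar dilution following the Japan Society of Chemotherapy standard method for aerobic bacteria. S. aureus 209P-JC and S. pneumoniae IID553 are erythromycin-susceptible strains.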

Streptococcus pneumoniae [7] = experiment: In vitro minimum inhibitory concentration for antibacterial activity against erythromycin-susceptible strain Streptococcus pneumoniae IID553; how it was run: as §3
Staphylococcus aureus [8] = experiment: In vitro minimum inhibitory concentration for antibacterial activity against Staphylococcus aureus B1 (inducibly MLSb-resistant strain encoded by the erm(C) gene); how it was run: as §1
Staphylococcus aureus [9] = experiment: In vitro minimum inhibitory concentration for antibacterial activity against erythromycin susceptible strain Staphylococcus aureus Smith
Staphylococcus aureus [10] = experiment: In vitro minimum inhibitory concentration for antibacterial activity against Staphylococcus aureus SR138 (constitutively MLSb-resistant strain encoded by the erm(A) gene); how it was run: as §1
Haemophilus influenzae [11] = experiment: In vitro minimum inhibitory concentration for antibacterial activity against Haemophilus influenzae ATCC 33533 (ampicillin-resistant strain that produces beta-lactamase); how it was run: as §1
Mus musculus [12] = experiment: Effective dose in vivo, in mouse inoculated intraperitoneally with 5.80*10e7 CFU of erythromycin susceptible strain Staphylococcus aureus Smith; conditions: ip; how it was run: as §2

Compound | MIC (Streptococcus pneumoniae [1]) [µg/mL] | MIC (Haemophilus influenzae [2]) [µg/mL] | MIC (Streptococcus pneumoniae [3]) [µg/mL] | ED50 (Mus musculus [4]) [mg/kg] | MIC (Streptococcus pneumoniae [5]) [µg/mL] | MIC (Staphylococcus aureus [6]) [µg/mL] | MIC (Streptococcus pneumoniae [7]) [µg/mL] | MIC (Staphylococcus aureus [8]) [µg/mL] | MIC (Staphylococcus aureus [9]) [µg/mL] | MIC (Staphylococcus aureus [10]) [µg/mL] | MIC (Haemophilus influenzae [11]) [µg/mL] | ED50 (Mus musculus [12]) [mg/kg]
CC[C@H]1OC(=O)[C@H](C)[C@@H](OC(=O)Cc2ccc([N+](=O)[O-])cc2)[C@H](C)[C@@H](O[C@@H]2O[C@H](C)C[C@H](N(C)C)[C@H]2O)[C@@](C)(OC)C[C@@H](C)C(=O)[C@H](C)[C@@H](O)[C@]1(C)O | 0.2 (≈ 0.266 µM) | 50 (≈ 66.4 µM) | > 100 | 39.1 | 0.1 (≈ 0.133 µM) | 0.2 (≈ 0.266 µM) | 0.2 (≈ 0.266 µM) | 0.39 (≈ 0.518 µM) | 0.39 (≈ 0.518 µM) | > 100 | 50 (≈ 66.4 µM) | 
CC[C@H]1OC(=O)[C@H](C)[C@@H](OC(=O)Cc2cccnc2)[C@H](C)[C@@H](OC2O[C@H](C)C[C@H](N(C)C)[C@H]2O)[C@@](C)(OC)C[C@@H](C)/C(=N\O)[C@H](C)[C@H]2OC(=O)O[C@@]21C (stereo not given in full) | 0.1 (≈ 0.133 µM) | 3.13 (≈ 4.17 µM) | > 100 | 47.4 | 0.025 (≈ 0.0333 µM) | 0.2 (≈ 0.267 µM) | 0.025 (≈ 0.0333 µM) | 0.39 (≈ 0.52 µM) | 0.39 (≈ 0.52 µM) | > 100 | 6.25 (≈ 8.33 µM) | 27.6
CC[C@H]1OC(=O)[C@H](C)[C@@H](OC(=O)Cc2cccnc2)[C@H](C)[C@@H](OC2O[C@H](C)C[C@H](N(C)C)[C@H]2O)[C@@](C)(O)C[C@@H](C)/C(=N\O)[C@H](C)[C@H]2OC(=O)O[C@@]21C (stereo not given in full) | 0.1 (≈ 0.136 µM) | 3.13 (≈ 4.25 µM) | > 100 | 142 | 0.025 (≈ 0.034 µM) | 0.39 (≈ 0.53 µM) | 0.025 (≈ 0.034 µM) | 0.39 (≈ 0.53 µM) | 0.2 (≈ 0.272 µM) | > 100 | 3.13 (≈ 4.25 µM) | 51.6
CC[C@H]1OC(=O)[C@H](C)[C@@H](OC(=O)Cc2cccnc2)[C@H](C)[C@@H](OC2O[C@H](C)C[C@H](N(C)C)[C@H]2O)[C@@](C)(OC)C[C@@H](C)C(=O)[C@H](C)[C@@H](O)[C@]1(C)O (stereo not given in full) | 0.39 (≈ 0.55 µM) | 12.5 (≈ 17.6 µM) | > 100 | 40.8 | 0.2 (≈ 0.282 µM) | 0.78 (≈ 1.1 µM) | 0.39 (≈ 0.55 µM) | 1.56 (≈ 2.2 µM) | 0.78 (≈ 1.1 µM) | > 100 | 12.5 (≈ 17.6 µM) | 9.57
CC[C@H]1OC(=O)[C@H](C)[C@@H](OC(=O)Cc2cccc([N+](=O)[O-])c2)[C@H](C)[C@@H](OC2O[C@H](C)C[C@H](N(C)C)[C@H]2O)[C@@](C)(OC)C[C@@H](C)C(=O)[C@H](C)[C@@H](O)[C@]1(C)O (stereo not given in full) | 0.2 (≈ 0.266 µM) | 25 (≈ 33.2 µM) | > 100 |  |  | 0.2 (≈ 0.266 µM) | 0.1 (≈ 0.133 µM) | 0.78 (≈ 1.04 µM) |  | > 100 | 25 (≈ 33.2 µM) | 
